Measured values from different studies.
Each line is one published result; the experiments were not run side by side.
Target: Ephrin type-A receptor 7 (EPHA7, Homo sapiens, UniProt Q15375)

With `C=CC(=O)N1CCC(C(=O)NCC(=O)N2CCN(c3nc(-c4cnc(N)nc4C(F)F)nc(N4CCOCC4)n3)CC2)CC1` the remaining binding was 100% (binding, competition with immobilised ligand; 1 µM).
`CCN1CCN(Cc2ccc(C(=O)Nc3ccc(C)c(Oc4ccc5c(c4)CC(=O)N5)c3)cc2C(F)(F)F)CC1` gave a remaining binding of 89% (binding, competition with immobilised ligand; 1 µM).
`O=C(NCCCN1CCOCC1)c1ccc(Nc2nccc(-c3cc4ccccc4s3)n2)cc1` has a remaining binding of 100% (binding, competition with immobilised ligand; 1 µM).
`O=C(Nc1c[nH]nc1C(=O)NC1CCNCC1)c1cc(F)cc(F)c1` gave a remaining binding of 100% (binding, competition with immobilised ligand; 1 µM).
For `Cc1cc(-n2nc(Cc3cc(F)cc(C(F)(F)F)c3)nc2C)ccc1C(N)=O`, the remaining binding was 98% (cell-free assay, competition with immobilised ligand; 1 µM).
The remaining binding of `CN(CCCC(F)(F)F)c1nccc(-c2cnn3ncccc23)n1` is reported as 96% (binding; 1 µM).
`O=C(Nc1cccnn1)N1CCC(=Cc2cccc(Oc3ccc(C(F)(F)F)cn3)c2)CC1` gave a remaining binding of 95% (cell-free assay, competition with immobilised ligand; 1 µM).
With `COc1cnc(Nc2cccc(S(N)(=O)=O)c2)nc1N1CCN(c2ccccc2)C(=O)C1` the remaining binding was 100% (binding, competition with immobilised ligand; 1 µM).
`CNC(=O)Nc1ccc2c(c1)[C@@]1(CC2)OC(=O)N(CC(=O)N(Cc2ccc(F)cc2)[C@@H](C)C(F)(F)F)C1=O` has a remaining binding of 100% (cell-free assay, competition with immobilised ligand; 1 µM).
For `CC1CCCN1c1nccc(-c2cnn3ncccc23)n1` (stereo not drawn), the remaining binding was 99% (binding; 1 µM).
With `O=C(Nc1cnc(Oc2ccc(F)cc2)nc1)N1CCc2ncccc2[C@@H]1c1ccc(F)cc1` the remaining binding was 88% (cell-free assay, competition with immobilised ligand; 1 µM).
For `CNC(=O)[C@@H]1CC[C@@H](n2c(-c3ccc4cnccc4c3)nc3ccc(C(=O)NCc4cccc(C(N)=O)c4)cc32)C1`, the remaining binding was 100% (binding, competition with immobilised ligand; 1 µM).
The remaining binding of `Cc1cnn2ncc(-c3ccnc(N(C)C)n3)c2c1` is reported as 100% (binding; 1 µM).
With `O=C(c1ccc(Nc2nccc(-c3cc4ccccc4s3)n2)cc1)N1CCC(N2CCCC2)CC1` the remaining binding was 100% (binding, competition with immobilised ligand; 1 µM).
For `C[C@@H]1CCN(c2nccc(-c3cnn4ncccc34)n2)C1`, the remaining binding was 84% (binding; 1 µM).
For `C[C@@H](c1ccc(-n2cnc3c(N)ncnc32)cc1)N1CCc2nn(C)c(Cc3ccccc3)c2C1=O`, the remaining binding was 69% (binding, competition with immobilised ligand; 0.1 µM).
With `CCOC(=O)c1cc2cc(-c3cc(C(=O)NCc4ccc(C(=O)O)cc4)nn3C)ccc2[nH]1` the remaining binding was 97% (cell-free assay, competition with immobilised ligand; 0.1 µM).
For `CN(c1nccc(-c2cnn3ncccc23)n1)C1CC1`, the remaining binding was 100% (binding; 1 µM).
With `O=C(NCCCN1CCOCC1)c1ccc(Nc2ncc(Cl)c(-c3ccc(Cl)s3)n2)cc1` the remaining binding was 60% (binding, competition with immobilised ligand; 1 µM).
The remaining binding of `C[C@@H]1CN(c2cc(-c3nn(C)c4ccc(OC5(C)CC5)cc34)ncn2)C[C@H](C)O1` is reported as 99% (cell-free assay, competition with immobilised ligand; 1 µM).
`N[C@H]1CCN(c2nccc(-c3cnn4ncccc34)n2)C1` has a remaining binding of 100% (binding; 1 µM).
